{
  "source": "paper PMC3597129",
  "about": "(The Journal of antimicrobial chemotherapy, 2008)",
  "key": {"[1]": {"settings": "2NN study, cited from earlier work"}, "[2]": {"experiment": "Population pharmacokinetic model fitted to each study site separately", "type": "in vivo, human", "settings": "split model, 1600/100 mg once daily; for Population predictions CL/F / Population predictions V/F: typical 70 kg male", "method_in_brief": "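UK sampling: pre-dose to 12 h (24 h if once daily). Thailand: pre-dose to 24 h, 10–15 g fat meal. Plasma from heparinized blood was frozen at −70°C and assayed by HPLC-MS/MS or HPLC-UV. Nonlinear mixed-effects modelling used FO estimation; individual estimates were Bayesian post hoc.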"}, "[3]": {"settings": "for Individual predictions V/F / Population predictions V/F: 1600/100 mg once daily; for Population predictions V/F: typical 70 kg male"}, "[4]": {"settings": "healthy volunteers, Phase I studies; cited from earlier work"}},
  "note": "Read-outs that look alike come from different tables or passages of the source.",
  "data": [
    {"smiles": "Cc1ccnc2c1NC(=O)c1cccnc1N2C1CC1", "note": "[nevirapine]", "values": [
      {"measurement": "higher clearance compared with Thai and South African individuals", "setting": "[1]; South American HIV patients", "value": "~ 11%"},
      {"measurement": "higher clearance compared with Thai and South African individuals", "setting": "[1]; Western HIV patients", "value": "~28", "unit": "%"}
    ]},
    {"smiles": "CC(C)(C)NC(=O)[C@@H]1C[C@@H]2CCCC[C@@H]2CN1C[C@@H](O)[C@H](Cc1ccccc1)NC(=O)[C@H](CC(N)=O)NC(=O)c1ccc2ccccc2n1", "note": "[saquinavir]", "values": [
      {"measurement": "Individual predictions CL/F", "setting": "[2]; Thailand", "value": 22.8, "unit": "L/h"},
      {"measurement": "Individual predictions V/F", "setting": "[2]; Thailand", "value": 184.1, "unit": "L"},
      {"measurement": "Population predictions CL/F", "setting": "[2]; Thailand", "value": 26.7, "unit": "L/h"},
      {"measurement": "Population predictions V/F", "setting": "[2]; Thailand", "value": 245.9, "unit": "L"},
      {"measurement": "Individual predictions CL/F", "setting": "[2]; UK", "value": 79.4, "unit": "L/h"},
      {"measurement": "Individual predictions V/F", "setting": "[2]; UK", "value": 278.8, "unit": "L"},
      {"measurement": "Population predictions CL/F", "setting": "[2]; UK", "value": 89.0, "unit": "L/h"},
      {"measurement": "Population predictions V/F", "setting": "[2]; UK", "value": 313.5, "unit": "L"},
      {"measurement": "Individual predictions CL/F", "setting": "[2]; Uganda", "value": 59.0, "unit": "L/h"},
      {"measurement": "Individual predictions V/F", "setting": "[2]; Uganda", "value": 400.2, "unit": "L"},
      {"measurement": "Population predictions CL/F", "setting": "[2]; Uganda", "value": 49.8, "unit": "L/h"},
      {"measurement": "Population predictions V/F", "setting": "[2]; Uganda", "value": 421.0, "unit": "L"},
      {"measurement": "observed trough concentrations below target (MEC 0.1 mg/L), number", "setting": "[3]; both, human, in vivo", "value": 65},
      {"measurement": "decrease in F", "setting": "[3]; fasted state compared with standardized meal", "value": "~ 40%"},
      {"measurement": "D1 (duration of zero-order input)", "setting": "[3]; full model", "value": 3.08, "unit": "h"},
      {"measurement": "IIV CL/F", "setting": "[3]; full model", "value": 41.4, "unit": "%"},
      {"measurement": "IIV D1", "setting": "[3]; full model", "value": 17.8, "unit": "%"},
      {"measurement": "IIV V/F", "setting": "[3]; full model", "value": 41.6, "unit": "%"},
      {"measurement": "IIV lag-time", "setting": "[3]; full model", "value": 46.8, "unit": "%"},
      {"measurement": "IOV CL/F", "setting": "[3]; full model", "value": 57.3, "unit": "%"},
      {"measurement": "IOV V/F", "setting": "[3]; full model", "value": 37.3, "unit": "%"},
      {"measurement": "Lag-time", "setting": "[3]; full model", "value": 0.57, "unit": "h"},
      {"measurement": "Residual error additive", "setting": "[3]; full model", "value": 0.26, "unit": "mg/L"},
      {"measurement": "Residual error proportional", "setting": "[3]; full model", "value": 34.3, "unit": "%"},
      {"measurement": "V/F", "setting": "[3]; full model, 1000/100 mg bid evening dose", "value": 545, "unit": "L"},
      {"measurement": "V/F", "setting": "[3]; full model, 1000/100 mg bid morning dose", "value": 324, "unit": "L"},
      {"measurement": "V/F", "setting": "[3]; full model, 1600/100 mg qd", "value": 324, "unit": "L"},
      {"measurement": "V/F", "setting": "[3]; full model, 1600/100 mg qd Thailand", "value": 379, "unit": "L"},
      {"measurement": "V/F", "setting": "[3]; full model, 1600/100 mg qd Uganda", "value": 332, "unit": "L"},
      {"measurement": "V/F", "setting": "[3]; full model, 2000/100 mg qd", "value": 324, "unit": "L"},
      {"measurement": "Individual predictions V/F", "setting": "[3]; full model, Thailand", "value": 195.4, "unit": "L"},
      {"measurement": "Population predictions V/F", "setting": "[3]; full model, Thailand", "value": 371.1, "unit": "L"},
      {"measurement": "Individual predictions V/F", "setting": "[3]; full model, UK", "value": 272.9, "unit": "L"},
      {"measurement": "Population predictions V/F", "setting": "[3]; full model, UK", "value": 317.2, "unit": "L"},
      {"measurement": "Individual predictions V/F", "setting": "[3]; full model, Uganda", "value": 521.2, "unit": "L"},
      {"measurement": "Population predictions V/F", "setting": "[3]; full model, Uganda", "value": 325.1, "unit": "L"},
      {"measurement": "increase in F", "setting": "[3]; high-fat meal (66 g fat) compared with standardized meal", "value": "~ 80%"},
      {"measurement": "bioavailability F", "setting": "[4]", "value": 0.039}
    ]}
  ]
}
